Assay results: ChEMBL document CHEMBL1287769, “Investigating the activity of 2-substituted alkyl-6-(2,5-dioxopyrrolidin-1-yl)hexanoates as skin penetration enhancers” (Bioorg Med Chem, 2010)

Experiments:
SK-N-MC = assay: Antiproliferative activity against human SK-N-MC cells after 72 hrs by MTT assay; format: cell-based
In short: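 SK-N-MC cells (ATCC) grown in MEM with 10% FBS, pyruvate, non-essential amino acids, glutamine, antibiotics, fungizone at 37 °C, 5% CO2. Seeded 1.5 × 10^4 cells/well in medium with human diferric transferrin 1.25 µM ([Fe] = 2.5 µM), compounds 0–25 µM, 72 h. MTT added for 2 h, solubilized in SDS/isobutanol/HCl, read at 570 nm. IC50 = concentration reducing absorbance to 50% of untreated control; mean ± SD, n = 3.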

[1] = Potentiation of theophylline transdermal permeation in pig ear skin after 24 hrs by Franz diffusion cells method relative to untreated control; format: functional, Sus scrofa
In short: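 Thawed full-thickness porcine ear skin, epidermis up, in vertical Franz cell (0.635 cm2 donor area). Receptor: PBS pH 7.4, 37 °C, stirred; skin equilibrated 0.5 h. Donor: enhancer 20 mg in PG 0.5 mL plus theophylline 5 mg in water 0.5 mL, sonicated; controls without enhancer. Receptor sampled at 1, 2, 4, 8, 12, 24 h, theophylline by HPLC at 280 nm. Steady-state flux from linear region; ER = flux with/without enhancer; ≥3 determinations, ≥2 animals.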

[2] = Lipophilicity, log K of the compound in methanol-water mixture by HPLC; format: physicochemical
In short: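 Isocratic RP-HPLC on end-capped C18 column, methanol as organic modifier in mobile phase at various amounts, 25 °C, detection 204 nm. Dead time from KI in methanol. Capacity factor k = (tR − tD)/tD; log k used as lipophilicity index.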

| Structure (SMILES) | IC50 (SK-N-MC) | log K [2] | fold change (FC) [1] |
| --- | --- | --- | --- |
| CCOC(=O)C(CCCCN1C(=O)CCC1=O)N1CCCCC1=O (stereo unspecified) | – | -0.9565 | – |
| CCOC(=O)C(CCCCN1C(=O)CCC1=O)N1CCOCC1 (stereo unspecified) | – | -0.7951 | – |
| CCCCCCOC(=O)C(CCCCN1C(=O)CCC1=O)N1CCCCC1=O (stereo unspecified) | > 6.25 µM | -0.2356 | 2.33 |
| CCCCCCCOC(=O)C(CCCCN1C(=O)CCC1=O)N1CCCCC1=O (stereo unspecified) | > 6.25 µM | -0.0685 | 2.17 |
| CCCCCCCCOC(=O)C(CCCCN1C(=O)CCC1=O)N1CCCCC1=O (stereo unspecified) | > 6.25 µM | 0.0973 | 1.88 |
| CCCCCCCCCOC(=O)C(CCCCN1C(=O)CCC1=O)N1CCCCC1=O (stereo unspecified) | > 6.25 µM | 0.2638 | 1.81 |
| CCCCCCOC(=O)C(CCCCN1C(=O)CCC1=O)N1CCOCC1 (stereo unspecified) | > 6.25 µM | -0.0736 | 2.11 |
| CCCCCCCOC(=O)C(CCCCN1C(=O)CCC1=O)N1CCOCC1 (stereo unspecified) | > 6.25 µM | 0.0934 | 1.26 |
| CCCCCCCCOC(=O)C(CCCCN1C(=O)CCC1=O)N1CCOCC1 (stereo unspecified) | > 6.25 µM | 0.2613 | 1.8 |
| CCCCCCCCCOC(=O)C(CCCCN1C(=O)CCC1=O)N1CCOCC1 (stereo unspecified) | > 6.25 µM | 0.4177 | 1.49 |
| CCCCCCCCCCOC(=O)C(CCCCN1C(=O)CCC1=O)N1CCOCC1 (stereo unspecified) | > 6.25 µM | 0.5834 | 1.71 |
| CCCCCCCC/C=C\CCCCCCCC(=O)O [OLEIC ACID] | – | – | 1.13 |

Further lines, with some results ahead:

| IC50 (SK-N-MC) | log K [2] | Structure (SMILES) | fold change (FC) [1] |
| --- | --- | --- | --- |
| > 6.25 µM | 0.9221 | CCCCCCCCCCCCOC(=O)C(CCCCN1C(=O)CCC1=O)N1CCOCC1 (stereo unspecified) | 1.92 |
| > 6.25 µM | 0.4285 | CCCCCCCCCCOC(=O)C(CCCCN1C(=O)CCC1=O)N1CCCCC1=O (stereo unspecified) | 1.63 |
| > 6.25 µM | 0.5894 | CCCCCCCCCCCOC(=O)C(CCCCN1C(=O)CCC1=O)N1CCCCC1=O (stereo unspecified) | 2.36 |
| > 6.25 µM | 0.7413 | CCCCCCCCCCCCOC(=O)C(CCCCN1C(=O)CCC1=O)N1CCCCC1=O (stereo unspecified) | 1.75 |
| > 6.25 µM | 0.7588 | CCCCCCCCCCCOC(=O)C(CCCCN1C(=O)CCC1=O)N1CCOCC1 (stereo unspecified) | 1.61 |
| 17.1 µM | – | CC(=O)N(O)CCCCCNC(=O)CCC(=O)N(O)CCCCCNC(=O)CCC(=O)N(O)CCCCCN [DEFEROXAMINE] | – |
